Measured values: ChEMBL document CHEMBL1153730, “Bioactive constituents of the stem bark of Beilschmiedia zenkeri” (J Nat Prod, 2009)
Values after ≈ are worked out from the molar mass of the structure shown. Active and inactive are the calls of the source. The rule behind the calls is not given here.

How the values were obtained:
Pseudomonas agarici = assay: Antibacterial activity against Pseudomonas agarici by agar well diffusion method; type: functional
Procedure, shortened: (§1)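 Agar well diffusion on pure compounds, with the value reported as MIC. Ampicillin was the positive control for B. subtilis and gentamicin for P. agarici.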

Streptococcus minor = assay: Antibacterial activity against Streptococcus minor by agar well diffusion method; type: functional
Procedure, shortened: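 Agar well diffusion run on extracts and pure compounds, following earlier reports. Ampicillin served as the positive control for this strain. Activity was reported as MIC (µM).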

Bacillus subtilis = assay: Antibacterial activity against Bacillus subtilis by agar well diffusion method; type: functional; procedure, shortened: as §1
Plasmodium falciparum = assay: Antiplasmodial activity against chloroquine-resistant Plasmodium falciparum W2 rings after 48 hrs by FACS analysis; type: functional, organism-based; details: W2, 48 h

| Compound | Activity (Pseudomonas agarici) | Activity (Streptococcus minor) | Activity (Bacillus subtilis) | MIC (Streptococcus minor) | IC50 (Plasmodium falciparum) | MIC (Pseudomonas agarici) | MIC (Bacillus subtilis) |
| --- | --- | --- | --- | --- | --- | --- | --- |
| CCCCCCCCCCCCCCC(=O)OC[C@@H](O)CO | inactive | inactive | inactive |  |  |  |  |
| COc1cc2c(c(OC)c1OC)[C@H](O)C[C@@H](c1ccccc1)O2 | inactive | inactive | inactive |  |  |  |  |
| COc1cc2c(c(OC)c1OC)[C@H](O[C@@H]1C[C@@H](c3ccccc3)Oc3cc(OC)c(OC)c(OC)c31)C[C@@H](c1ccccc1)O2 | inactive | inactive | inactive |  |  |  |  |
| COc1cc2c(c(OC)c1OC)[C@H](OC)C[C@@H](c1ccccc1)O2 | inactive | inactive | inactive |  |  |  |  |
| O=C(/C=C/c1ccccc1)NCCc1ccc2c(c1)OCO2 | inactive | inactive | inactive |  |  |  |  |
| COc1cc2c(c(O)c1OC)[C@H](O[C@@H]1C[C@@H](c3ccccc3)Oc3cc(OC)c(OC)c(OC)c31)C[C@@H](c1ccccc1)O2 [BEILSCHMIEFLAVONOID B] | inactive |  | inactive | 198 µM (≈ 119 µg/mL) |  |  |  |
| C=C(C)[C@@H]1CC[C@]2(C(=O)O)CC[C@]3(C)[C@H](CC[C@@H]4[C@@]5(C)CC[C@H](O)C(C)(C)[C@@H]5CC[C@]43C)[C@@H]12 [BETULINIC ACID] | inactive | inactive | inactive |  | 5.2 µM |  |  |
| CC(C)CNC(=O)/C=C/C=C/CCCCCC/C=C/c1ccc2c(c1)OCO2 [GUINEENSINE] |  | inactive |  |  | 3.7 µM | 81.5 µM (≈ 31.3 µg/mL) | 163 µM (≈ 62.5 µg/mL) |
| COc1cc(O)c2c(c1OC)OC(c1ccccc1)CC2=O (stereo not given) | inactive | inactive | inactive |  | 9.3 µM |  |  |
